ChEMBL document CHEMBL4316598, “Synthesis, antiproliferative and apoptosis induction potential activities of novel bis(indolyl)hydrazide-hydrazone derivatives” (Bioorg Med Chem, 2019)
The source made the active and inactive calls. The rule behind the calls is not given here.

Assays:
HeLa [1] = assay: Induction of ROS generation in human HeLa cells at 5 uM after 4 hrs by DCFH-DA staining-based fluorescence spectrophotometric analysis relative to control; type: functional
How it was run: (§1)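 DCFH-DA ROS: HeLa or MCF-7 cells at 2×10^6/well cultured 12 h, treated 4 or 8 h; t-BHP (10 μM) is the positive control. DCFH-DA 10 μM added for 10 min at 37 °C, cells washed twice with PBS. Fluorescence read at ex 485/em 520 nm. For the NAC arm, NAC (5 mM) is added to the medium before treatment.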

HeLa [2] = assay: Induction of apoptosis in human HeLa cells assessed as late apoptotic cells at 1 uM after 16 hrs by annexin-V FITC/propidium iodide staining based flow cytometric analysis relative to control; type: functional
How it was run: (§2)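 Cells were grown in DMEM with 10% heat-inactivated FBS at 37 °C and 5% CO₂, then plated at 500,000 cells/well in 24-well plates. They were treated from a DMSO stock (DMSO ≤0.1%) for 8, 12 or 16 h. After a PBS wash, cells were resuspended in binding buffer (10 mM HEPES pH 7.4, 2.5 mM CaCl₂, 140 mM NaCl, 0.1% BSA), stained 40 min with FITC-annexin V, then with PI, and run on the flow cytometer immediately. Values are the mean of three independent experiments.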

[3] = target: T1, MAP kinase p38 (Homo sapiens) (UniProt O15264+Q15759+Q16539+P53778); assay: Activation of MAPK p38 phosphorylation in human HeLa cells assessed as increase in ratio of phosphorylated p38 to total p38 level at 5 uM by ELISA; type: cell-based
How it was run: (§3)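 Cell-based ELISA: HeLa or MCF-7 cells (20×10^3/well) grown overnight at 37 °C, 5% CO2, treated with 5 μM, then fixed and blocked. Probed with rabbit anti-total and anti-phospho P38, JNK or ERK1/2 (1:100), then HRP anti-rabbit IgG. Result is the phospho/total ratio; inhibitor arms use […], […] or SP600125. n=3.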

HeLa [4] = assay: Induction of apoptosis in human HeLa cells assessed as late apoptotic cells at 1 uM after 12 hrs by annexin-V FITC/propidium iodide staining based flow cytometric analysis relative to control; type: functional; how it was run: as §2
HeLa [5] = assay: Induction of ROS generation in human HeLa cells at 5 uM after 8 hrs by DCFH-DA staining-based fluorescence spectrophotometric analysis relative to control; type: functional; how it was run: as §1
MCF7 [6] = assay: Induction of ROS generation in human MCF7 cells at 5 uM after 4 to 8 hrs in presence of NAC by DCFH-DA staining-based fluorescence spectrophotometric analysis; type: functional, cell-based; how it was run: as §1
MCF7 [7] = assay: Induction of apoptosis in human MCF7 cells assessed as viable cells at 1 uM after 8 hrs by annexin-V FITC/propidium iodide staining based flow cytometric analysis relative to control; type: functional; settings: MCF7, 8 h, read-out: Activity; how it was run: as §2
MCF7 [8] = assay: Induction of apoptosis in human MCF7 cells assessed as early apoptotic cells at 1 uM after 16 hrs by annexin-V FITC/propidium iodide staining based flow cytometric analysis relative to control; type: functional; how it was run: as §2
HeLa [9] = assay: Induction of apoptosis in human HeLa cells assessed as change in Bcl-2 level at 1 to 3 uM after 24 hrs by Western blot analysis; type: functional, cell-based
How it was run: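 Western blot: HeLa cells treated 24 h at 37 °C, lysed on ice, protein quantified by BCA. Proteins separated by electrophoresis, transferred to nitrocellulose, blocked 1 h in non-fat milk. Primary antibody (Bcl2) applied overnight at 4 °C, secondary 1 h at 28 °C, detected by enhanced chemiluminescence.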

[10] = target: T2, Tyrosine-protein phosphatase non-receptor type 1 (Homo sapiens) (UniProt P18031); assay: Inhibition of recombinant human PTP1B using 6,8-difluoro-4-methylumbelliferyl phosphate fluorogenic substrate at 50 uM measured over 30 mins by fluorescence assay relative to control
T2 sequence (whole entry): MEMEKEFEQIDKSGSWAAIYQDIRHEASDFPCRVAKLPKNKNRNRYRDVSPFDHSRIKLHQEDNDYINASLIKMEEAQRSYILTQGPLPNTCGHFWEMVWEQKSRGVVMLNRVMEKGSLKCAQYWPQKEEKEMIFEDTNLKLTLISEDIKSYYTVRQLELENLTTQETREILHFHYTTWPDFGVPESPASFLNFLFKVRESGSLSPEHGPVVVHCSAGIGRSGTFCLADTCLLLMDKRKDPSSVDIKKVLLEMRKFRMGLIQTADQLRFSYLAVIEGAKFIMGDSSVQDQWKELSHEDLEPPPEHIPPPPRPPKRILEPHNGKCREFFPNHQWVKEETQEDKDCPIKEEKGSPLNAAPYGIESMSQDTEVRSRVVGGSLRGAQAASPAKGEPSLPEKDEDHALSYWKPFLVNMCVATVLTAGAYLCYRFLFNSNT
How it was run: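 Recombinant human PTP1B, 1.56 ng/well, in buffer of 25 mM HEPES, 50 mM NaCl, 2.5 mM EDTA, DTT and 0.01 mg/mL human albumin. Preincubated with compound for 30 min in the dark, then DiFMUP added (25 μL of 10 μM solution). Fluorescence read after 10 min (ex 360/em 465 nm). Triplicates; % inhibition relative to PTP inhibitor IV (0.16 mM) and buffer controls.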

HeLa [11] = assay: Induction of apoptosis in human HeLa cells assessed as increase in Mcl-1 short level at 1 to 3 uM after 24 hrs by Western blot analysis; type: functional, cell-based
How it was run: (§4)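 Cells were treated at 1, 3 and 5 µM for 24 h at 37 °C. Lysis was in ice-cold Triton X-100 buffer with protease and phosphatase inhibitors; nuclear proteins were extracted separately. Protein was quantified by BCA. Lysates were separated by electrophoresis, transferred to nitrocellulose and blocked in non-fat milk for 1 h. Primary antibody was applied overnight at 4 °C and secondary for 1 h at 28 °C. Detection was by enhanced chemiluminescence.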

MCF7 [12] = assay: Induction of caspase-dependent apoptosis in human MCF7 cells assessed as activation of caspase-8 at 1 to 3 uM after 24 hrs by Western blot analysis; type: functional, cell-based; how it was run: as §4
MCF7 [13] = assay: Effect on mitochondrial membrane potential in human MCF7 cells assessed as shift change at 5 uM after 2 hrs by Rhodamine 123 dye-based fluorescence assay; type: functional, cell-based
How it was run: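 Mitochondrial potential: HeLa or MCF-7 cells treated with 5 µM (final) for 1, 2, 4 and 8 h. Rhodamine 123 added, cells incubated 30 min at 37 °C, washed with PBS, and analysed by flow cytometry. Fluorescence histogram shift is compared with control.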

MCF7 [14] = assay: Induction of apoptosis in human MCF7 cells assessed as late apoptotic cells at 1 uM after 12 hrs by annexin-V FITC/propidium iodide staining based flow cytometric analysis relative to control; type: functional; how it was run: as §2
[15] = target: T1, MAP kinase p38 (Homo sapiens); assay: Activation of MAPK p38 phosphorylation in human MCF7 cells assessed as increase in ratio of phosphorylated p38 to total p38 level at 5 uM in presence of p38 kinase inhibitor […] by ELISA; type: cell-based; how it was run: as §3
[16] = target: Mitogen-activated protein kinase; ERK1/ERK2 (Homo sapiens) (UniProt P27361+P28482); assay: Activation of ERK1/2 phosphorylation in human MCF7 cells assessed as increase in ratio of phosphorylated ERK1/2 to total ERK1/2 level at 5 uM by ELISA; type: cell-based; how it was run: as §3
Mitogen-activated protein kinase; ERK1/ERK2 (Homo sapiens), sequence (P27361 whole entry, looked up): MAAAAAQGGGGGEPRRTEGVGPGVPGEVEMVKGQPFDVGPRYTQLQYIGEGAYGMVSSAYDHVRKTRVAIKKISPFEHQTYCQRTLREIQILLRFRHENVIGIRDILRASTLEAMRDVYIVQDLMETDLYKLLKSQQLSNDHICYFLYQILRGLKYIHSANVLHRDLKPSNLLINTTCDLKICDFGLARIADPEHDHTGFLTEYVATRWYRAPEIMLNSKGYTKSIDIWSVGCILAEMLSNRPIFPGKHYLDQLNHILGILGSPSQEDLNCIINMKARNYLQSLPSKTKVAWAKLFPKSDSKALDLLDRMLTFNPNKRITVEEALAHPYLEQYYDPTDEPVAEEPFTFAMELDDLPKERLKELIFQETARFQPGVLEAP
Mitogen-activated protein kinase; ERK1/ERK2 (Homo sapiens), sequence (P28482 whole entry, looked up): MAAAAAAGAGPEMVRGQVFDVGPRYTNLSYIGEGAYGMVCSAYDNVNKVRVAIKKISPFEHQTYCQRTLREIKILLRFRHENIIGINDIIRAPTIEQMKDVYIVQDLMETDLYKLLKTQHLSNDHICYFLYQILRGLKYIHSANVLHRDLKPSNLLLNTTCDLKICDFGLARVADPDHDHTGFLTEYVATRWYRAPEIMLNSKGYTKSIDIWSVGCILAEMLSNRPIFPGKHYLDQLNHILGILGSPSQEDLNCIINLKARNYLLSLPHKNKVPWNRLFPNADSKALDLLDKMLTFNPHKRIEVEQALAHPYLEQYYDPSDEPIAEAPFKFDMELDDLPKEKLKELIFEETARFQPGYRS

- Activity [3]: Active
- inhibition [10]: 48%
- Activity [15]: inactive
- Activity [16]: Active
SMILES: Cn1cc(/C=N\NC(=O)c2cn(C)c3ccc(Br)cc23)c2ccccc21
- Activity (HeLa [1]): 29.9%
- Activity (HeLa [2]): 71.74%
- Activity (HeLa [4]): 18.42%
- Activity (HeLa [5]): 58.9%
- Activity (MCF7 [6]): inactive
- viability at 1 µM (MCF7 [7]): 93.4%
- Activity (MCF7 [8]): 16.41%
- Activity (HeLa [9]): inactive
- Activity (HeLa [11]): Active
- Activity (MCF7 [12]): inactive
- Activity (MCF7 [13]): Active
- Activity (MCF7 [14]): 35.72%
